Here are results for 16 compounds from ChEMBL document CHEMBL1128487, “Reduced-size antagonists of luteinizing hormone-releasing hormone active in vitro” (1995).

Each structure is given as a SMILES string. Square brackets hold non-standard residues; d marks the D form. Peptide text beside a SMILES is read from it. * marks the point of attachment. ξ: configuration not given here. 2Nal = N[C@@H](Cc1ccc2ccccc2c1)C(=O)O; ξLys(iPr) = CC(C)NCCCCC(N)C(=O)O; Picolinoyl = O=C(c1ccccn1)*; ξR = N=C(N)NCCCC(N)C(=O)O

The species named for assay [1] is Rattus norvegicus. The assay can be described thus: In vitro inhibition of LH release in rat pituitary cells at a dose of 1 ng LHRH in absence of the compound. In kind it is functional, Pituitary gland cell. Set-up: unit: ng/mL. In a few lines: (§1)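 Anterior pituitaries from female Sprague-Dawley rats (240-260 g, 18 rats) were minced and dispersed in Gey's solution with trypsin, DNase I and LBBI. Cells were plated in DMEM with 0.45% glucose, 25 mM HEPES, serum, T and 100 nM dexamethasone at about 3.0 × 10^5 cells/mL and cultured 4 days at 37 °C in 8% CO2. Cells were then exposed to antagonist plus 1 ng LHRH in Gey's solution with 0.3% glucose for 2 h. LH in the medium was measured by RIA as ng/mL of RP-3.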

In assay [2] the target is T1, Gonadotropin-releasing hormone receptor (Rattus norvegicus) (UniProt P30969).
T1 sequence (whole entry): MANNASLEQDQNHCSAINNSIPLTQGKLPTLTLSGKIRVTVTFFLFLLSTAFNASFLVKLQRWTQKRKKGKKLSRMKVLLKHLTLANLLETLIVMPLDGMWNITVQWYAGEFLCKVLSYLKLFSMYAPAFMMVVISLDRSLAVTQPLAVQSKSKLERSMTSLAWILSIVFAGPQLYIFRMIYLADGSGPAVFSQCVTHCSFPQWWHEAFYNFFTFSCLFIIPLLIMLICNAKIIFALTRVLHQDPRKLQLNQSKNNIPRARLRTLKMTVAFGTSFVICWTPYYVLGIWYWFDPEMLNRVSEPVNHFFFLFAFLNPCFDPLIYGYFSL
Briefly: In vitro inhibition of LH release was determined in rat pituitary cells at a dose of 100 ug of analogue and 1 ng of LHRH. The class given is functional, cell-based. As to conditions: Pituitary gland cell. In a few lines:
as §1

Assay [3] has as its target T1, Gonadotropin-releasing hormone receptor (Rattus norvegicus). Briefly: In vitro inhibition of LH release was determined in rat pituitary cells at a dose of 10 ug of analogue and 1 ng of LHRH. The class given is functional, cell-based. As to conditions: Pituitary gland cell. The procedure, abridged: as §1
The target is the same in assay [4]. Briefly: In vitro inhibition of LH release was determined in rat pituitary cells at a dose of 30 ug of analogue and 1 ng of LHRH. In kind it is functional, cell-based. As to conditions: Pituitary gland cell. The procedure, abridged: as §1
For assay [5] the target is unchanged. Briefly: In vitro antagonistic activity against LH release in rat pituitary cells for control. In kind it is functional, cell-based. As to conditions: Pituitary gland cell. The procedure, abridged: as §1
Assay [6] shares this target. The assay can be described thus: In vitro inhibition of LH release determined in rat pituitary cells at a dose of 3 ug of analogue and 1 ng of LHRH. In kind it is functional, cell-based. As to conditions: Pituitary gland cell. In a few lines: as §1
For assay [7] the target is unchanged. The assay can be described thus: In vitro inhibition of LH release in rat pituitary cells at a dose of 1 ug of analogue and 1 ng of LHRH. As to conditions: Pituitary gland cell. In kind it is functional, cell-based. In a few lines: as §1
For assay [8] the target is unchanged. The assay can be described thus: In vitro inhibition of LH release was determined in rat pituitary cells at a dose of 0.3 ug of analogue and 1 ng of LHRH. The following applies: Pituitary gland cell. The class given is functional, cell-based. The procedure, abridged: as §1
The test system of assay [9] is Rattus norvegicus. Briefly: In vivo anti-ovulatory activity (AOA) against LHRH was determined at a dose of 1 ug in 6 rats. In kind it is functional. The procedure, abridged:
(§2)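 Female 4-day cycling rats received a single subcutaneous injection of analog in corn oil between 12 and 12:30 p.m. Ova were counted on estrus. Activity is given as the number of ovulating rats over the total rats at each dose.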

Assay [10] deals with T1, Gonadotropin-releasing hormone receptor (Rattus norvegicus). Briefly: In vitro inhibition of LH release was determined in rat pituitary cells at a dose of 0.1 ug of analogue and 1 ng of LHRH. As to conditions: Pituitary gland cell. In kind it is functional, cell-based. In a few lines:
as §1

The subject of assay [11] is Rattus norvegicus. The assay can be described thus: In vivo anti-ovulatory activity (AOA) against LHRH was determined at a dose of 10 ug in 6 rats. In kind it is functional. The procedure, abridged: as §2
Assay [12] concerns the target T1, Gonadotropin-releasing hormone receptor (Rattus norvegicus). Briefly: In vitro inhibition of LH release was determined in rat pituitary cells at a dose of 0.03 ug of analogue and 1 ng of LHRH. The class given is functional, cell-based. The following applies: Pituitary gland cell. In a few lines: as §1
Assay [13] relates to Rattus norvegicus. Briefly: In vivo anti-ovulatory activity (AOA) against LHRH was determined at a dose of 100 ug in 6 rats. The class given is functional. The procedure, abridged: as §2
For assay [14], the system named is Rattus norvegicus. The assay can be described thus: In vivo anti-ovulatory activity (AOA) against LHRH was determined at a dose of 1000 ug in 6 rats. The class given is functional. The procedure, abridged:
as §2

Regarding `CC(=O)N[C@@H](Cc1ccc2ccccc2c1)C(=O)N[C@@H](CCCCNC(=O)c1ccccn1)C(=O)N1CCC[C@H]1C(N)=O`, the Activity came to 145 in the assay listed under Rattus norvegicus [1]; 71 in assay [2]; 129 in assay [3]; 113 in assay [4]; 3.1 in assay [5]; 139 in assay [6]. Further, in assay [7], the Activity was 145.

On to `CCNC(=O)[C@@H]1CCCN1C(=O)[C@H](Cc1ccc2ccccc2c1)NC(C)=O` (Ac-[2Nal]-Pro-NHEt), for which the Activity in the assay filed under Rattus norvegicus [1] turned out to be 145; in assay [2], 14; in [3], 101; in [4] it was 59; in assay [5], 3.1; in [6], 141. The Activity in [7] worked out at 135.

Take `CC(=O)N[C@@H](Cc1ccc2ccccc2c1)C(=O)N[C@@H](CCCN=C(N)N)C(=O)N[C@@H](C)C(N)=O`: the Activity was 153 in the assay listed under Rattus norvegicus [1]; 69 in assay [2]; 101 in assay [3]; 66 in assay [4]; 3.5 in assay [5]; 145 in [6]. This compound yielded an Activity in assay [7] of 151.

For `CC(=O)NC(Cc1ccc2ccccc2c1)C(=O)N[C@@H](Cc1ccc(Cl)cc1)C(=O)N[C@@H](Cc1cccnc1)C(=O)N[C@@H](CO)C(=O)N[C@@H](Cc1ccc(O)cc1)C(=O)NC(Cc1ccc2ccccc2c1)C(=O)N[C@@H](CC(C)C)C(=O)N[C@@H](CCCN=C(N)N)C(=O)N1CCC[C@H]1C(=O)N[C@H](C)C(N)=O` (stereo in doubt), the Activity in assay [8] is 4; in [10], 4; in the assay filed under Rattus norvegicus [1] it was 149; in [5] it was 3.8; in assay [12], 8; in [7] it was 4. Further, the AOA in the assay with Rattus norvegicus [9] is given as 5; in the assay on Rattus norvegicus [11] it was 0.

Regarding `CCNC(=O)[C@@H]1CCCN1C(=O)[C@H](CCCN=C(N)N)NC(=O)[C@H](CC(C)C)NC(=O)[C@H](Cc1ccc2ccccc2c1)NC(C)=O` (Ac-[2Nal]LRP-NHEt), the Activity in the assay filed under Rattus norvegicus [1] is 145; in [2], 9; in assay [3] it was 88; in assay [4], 25; in assay [5], 3.1; in assay [6], 120. This compound also displayed an Activity in [7] of 148.

On to `CC(=O)NC(Cc1ccc2ccccc2c1)C(=O)N[C@@H](Cc1ccc(Cl)cc1)C(=O)N[C@@H](CO)C(=O)N[C@@H](Cc1ccc(O)cc1)C(=O)NC(Cc1ccc2ccccc2c1)C(=O)N[C@@H](CC(C)C)C(=O)N[C@@H](CCCN=C(N)N)C(=O)N1CCC[C@H]1C(=O)N[C@H](C)C(N)=O` (stereo in doubt), for which the Activity in [8] was 14; in assay [10], 29; in the assay listed under Rattus norvegicus [1], 149; in assay [5], 3.8; in assay [12], 39; in [7] it was 6. Also, the AOA in the assay with Rattus norvegicus [13] and with Rattus norvegicus [14] was 6 in each case.

As for `CC(=O)N[C@H](Cc1ccc2ccccc2c1)C(=O)N[C@H](Cc1cccnc1)C(=O)N[C@@H](CO)C(=O)N[C@@H](Cc1ccc(O)cc1)C(=O)N[C@H](Cc1ccc2ccccc2c1)C(=O)N[C@@H](CC(C)C)C(=O)N[C@@H](CCCN=C(N)N)C(=O)N1CCC[C@H]1C(=O)N[C@H](C)C(N)=O`, the Activity in [8] was determined as 6; in [10], 14; in the assay filed under Rattus norvegicus [1], 149; in assay [5], 3.8; in assay [12], 28; in assay [7] it was 3. For the same compound, the values for the AOA in the assay on Rattus norvegicus [13], in the assay on Rattus norvegicus [11] and with Rattus norvegicus [14] were 6, 6 and 4, respectively.

For `CC(=O)N[C@@H](Cc1ccc2ccccc2c1)C(=O)NC(CCCCNC(=O)c1ccccn1)C(=O)N[C@@H](CCCCNC(=O)c1ccccn1)C(=O)NC(CCCN=C(N)N)C(=O)NC(C)C(N)=O` (stereo in doubt), the Activity in the assay filed under Rattus norvegicus [1] was found to be 156; in assay [2], 64; in [3], 142; in assay [4], 105; in assay [5], 2.3; in assay [6], 158. The Activity in assay [7] was determined as 145.

In the case of `CC(=O)N[C@@H](Cc1ccc2ccccc2c1)C(=O)N[C@@H](CCCCNC(=O)c1ccccn1)C(=O)NC(CCCN=C(N)N)C(=O)N1CCC[C@H]1C(N)=O` (some centres not stated) (Ac-[2Nal]K(Picolinoyl)[ξR]P-NH2), the Activity in the assay listed under Rattus norvegicus [1] was 153; in assay [2] it was 63; in assay [3], 132; in assay [4], 136; in [5], 3.5; in [6] it was 145. In [7], this compound gave an Activity of 148.

`CC(=O)N[C@@H](Cc1ccc2ccccc2c1)C(=O)N[C@@H](C)C(N)=O` (Ac-[2Nal]-Ala-NH2): the Activity in the assay listed under Rattus norvegicus [1] came to 153; in assay [2], 16; in assay [3] it was 124; in assay [4] it was 88; in assay [5], 3.5; in assay [6] it was 153. For the same compound, the Activity in assay [7] worked out at 148.

Consider `CCNC(=O)[C@@H]1CCCN1C(=O)[C@H](CCCN=C(N)N)NC(=O)[C@H](CC(C)C)NC(=O)[C@H](Cc1ccc2ccccc2c1)NC(=O)[C@H](Cc1ccc2ccccc2c1)NC(C)=O` (Ac-[2Nal][2Nal]LRP-NHEt), for which the Activity in the assay listed under Rattus norvegicus [1] was 156; in [2], 98; in assay [3] it was 147; in [4], 122; in [5], 2.3; in [6], 158. Also, in assay [7], the Activity came out at 145.

Consider `CC(=O)NC(Cc1ccc2ccccc2c1)C(=O)N[C@@H](CO)C(=O)N[C@@H](Cc1ccc(O)cc1)C(=O)NC(Cc1ccc2ccccc2c1)C(=O)N[C@@H](CC(C)C)C(=O)N[C@@H](CCCN=C(N)N)C(=O)N1CCC[C@H]1C(=O)N[C@H](C)C(N)=O` (stereo in doubt), for which the Activity turned out to be 12 in [8]; 37 in assay [10]; 236 in the assay filed under Rattus norvegicus [1]; 5.3 in assay [5]; 3 in assay [6]; 7 in [7]. For the same compound, the AOA in the assay with Rattus norvegicus [13] and with Rattus norvegicus [14] was 6 each time.

As for `CC(=O)NC(Cc1ccc2ccccc2c1)C(=O)N[C@@H](CCCCNC(=O)c1ccccn1)C(=O)N[C@@H](CCCN=C(N)N)C(=O)NC(C)C(N)=O` (single isomer, unassigned), the Activity in the assay listed under Rattus norvegicus [1] amounted to 156; in [2], 8; in [3] it was 75; in [4], 26; in assay [5], 2.3; in assay [6], 145. The same compound yielded an Activity in [7] of 147.

Consider `CC(=O)N[C@@H](Cc1ccc2ccccc2c1)C(=O)N[C@@H](Cc1ccc(O)cc1)C(=O)N[C@@H](Cc1ccc2ccccc2c1)C(=O)N[C@@H](CCCN=C(N)N)C(=O)N[C@@H](C)C(N)=O` (Ac-[2Nal]Y[2Nal]RA-NH2), for which the Activity turned out to be 156 in the assay filed under Rattus norvegicus [1]; 21 in assay [2]; 121 in assay [3]; 66 in assay [4]; 2.3 in assay [5]; 135 in assay [6]. This compound also had an Activity in [7] of 142.

Take `CC(=O)N[C@@H](Cc1ccc2ccccc2c1)C(=O)N[C@@H](CC(C)C)C(=O)N[C@@H](CCCN=C(N)N)C(=O)N[C@@H](C)C(N)=O` (Ac-[2Nal]LRA-NH2): the Activity was found to be 155 in the assay listed under Rattus norvegicus [1]; 49 in assay [2]; 116 in [3]; 87 in assay [4]; 3.5 in assay [5]; 136 in [6]. In assay [7], this compound showed an Activity of 145.

Consider `CC(=O)N[C@@H](Cc1ccc2ccccc2c1)C(=O)N[C@@H](CCCCNC(=O)c1ccccn1)C(=O)NC(CCCCNC(C)C)C(=O)N1CCC[C@H]1C(N)=O` (some centres not stated) (Ac-[2Nal]K(Picolinoyl)[ξLys(iPr)]P-NH2), for which the Activity in the assay filed under Rattus norvegicus [1] came to 153; in [2] it was 118; in assay [3] it was 144; in assay [4], 128; in assay [5], 3.5; in [6], 150. In assay [7], this compound displayed an Activity of 186.
